Published values pooled from the literature.
Lines come from different studies, so protocols differ.
Cell line: HepG2
Read-out: cell growth or viability

SMILES | method | time | CC50 [µM]
Cc1ccc(Oc2ccc(NC(=O)CNc3ccccc3N3CCCCC3=O)cc2)cc1 | ATP luminescence | 48 h | 15
CN1CCN(c2cccc(-c3ccc4ncnc(Nc5ccc([N+](=O)[O-])c(C(F)(F)F)c5)c4c3)c2)CC1 | MTT | 48 h | 34
CO[C@H]1/C=C/O[C@@]2(C)Oc3c(C)c(O)c4c(c3C2=O)C2=NC3(CCN(CC(C)C)CC3)NC2=C(NC(=O)/C(C)=C\C=C\[C@H](C)[C@H](O)[C@@H](C)[C@@H](O)[C@@H](C)[C@H](OC(C)=O)[C@@H]1C)C4=O | – | 48 h | 170
O=C(CNc1ccccc1N1CCCC1=O)Nc1ccc(Oc2cccc(Cl)c2)cc1 | ATP luminescence | 48 h | > 40
N=C(CC(O)c1nc2ccccc2c2ccc(Br)cc12)Nc1ccc(F)cc1 (centres unmarked) | neutral red | 24 h | > 25
CN1CCN(c2cccc(-c3ccc4ncnc(Nc5ccc(Cl)c(C(F)(F)F)c5)c4c3)c2)CC1 | MTT | 48 h | 15
CC(C)N(c1ccc(NC(=O)CN(C)c2ccccc2N2CCCC2=O)cc1)c1ccc(Cl)c(F)c1 | ATP luminescence | 48 h | > 40
CC(=O)OC[C@H]1O[C@@H]([S-])[C@H](OC(C)=O)[C@@H](OC(C)=O)[C@@H]1OC(C)=O.CCP(CC)CC.[Au+] | ATP luminescence | 72 h | 9.81
FC(F)(F)c1cc(Nc2ncnc3ccc(-c4cccc(N5CCOCC5)c4)cc23)ccc1Cl | MTT | 48 h | 29
N=C(CC(O)c1nc2cc(F)ccc2c2ccc(F)cc12)Nc1ccc(F)cc1 (centres unmarked) | neutral red | 24 h | 19.4
O=[N+]([O-])c1ccc(Nc2ncnc3ccc(-c4cccc(N5CCOCC5)c4)cc23)cc1C(F)(F)F | MTT | 48 h | > 40
CN(CC(=O)Nc1ccc(N(C)c2ccc(Cl)c(Cl)c2)cc1)c1ccccc1N1CCCC1=O | ATP luminescence | 48 h | > 40
O=C1C(O)=C([C@H]2CC[C@H](c3ccc(Cl)cc3)CC2)C(=O)c2ccccc21 | ATP luminescence | 72 h | 9.67
N=C(CC(O)c1ccnc2c1ccc1ccccc12)Nc1ccc(F)cc1 (centres unmarked) | neutral red | – | 33.3
O=C(Nc1ccncc1)c1cc([N+](=O)[O-])ccc1Cl | ATP luminescence | 72 h | 18.1
CC(C)N(c1ccc(Cl)c(F)c1)c1ccc(NC(=O)CN(C)c2ccccc2N2CCCC2=O)c(F)c1 | ATP luminescence | 48 h | > 40
CN1CCN(c2cccc(-c3ccc4ncnc(Nc5ccc(Cl)c(Cl)c5)c4c3)c2)CC1 | MTT | 48 h | 14
